Test results reported in ChEMBL document CHEMBL1141180, “Synthesis and antiviral activity of helioxanthin analogues” (J Med Chem, 2005).

What was measured:
Hepatitis C virus [1] = test: Effective concentration to inhibit 50% of hepatitis C virus replication in a cell culture model; assay type: functional, organism-based, Hepacivirus hominis
How it was run: (§1)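 HCV replicon Huh-Luc/neo cells grown to confluence, then treated with varying drug concentrations in DMEM with 10% dFBS for 3 days. Medium was removed and cells lysed in passive lysis buffer, shaken 15 min at room temperature. Lysate was mixed with luciferase substrate and luminescence read immediately as the measure of replicon activity.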

Human alphaherpesvirus 2 [2] = test: Effective concentration to inhibit 50% of herpes simplex virus type 2 replication in a cell culture model; assay type: functional, organism-based
Human gammaherpesvirus 4 [3] = test: Effective concentration to inhibit 50% of epstein Barr virus replication in a cell culture model; assay type: functional, organism-based
CCRF-CEM = test: Cytotoxicity against CEM cell lines of human; assay type: functional; conditions: read-out: ID50 (the source's name)
Hepatitis C virus [4] = test: Percent inhibition against Hepatitis C virus replication in a cell culture model; assay type: functional, Hepacivirus hominis; how it was run: as §1
[5] = Effective concentration to inhibit 50% of human immunodeficiency virus replication in a cell culture model; assay type: functional
Human alphaherpesvirus 1 [6] = test: Effective concentration to inhibit 50% of herpes simplex virus type 1 replication in a cell culture model; assay type: functional, organism-based
MT2 = test: Cytotoxicity against MT-2 cell lines of human; assay type: functional; conditions: read-out: ID50 (the source's name)
Hepatitis B virus [7] = test: Effective concentration to inhibit 50% of hepatitis B virus replication in a cell culture model; assay type: functional, organism-based
[8] = Effective concentration to inhibit 50% of cytomegalovirus (CMV) replication in a cell culture model; assay type: functional
Human alphaherpesvirus 2 [9] = test: Effective concentration to inhibit 50 % of Herpes simplex virus type 2 replication in a cell culture model; conditions: Oryctolagus cuniculus
Hepatitis B virus [10] = test: Effective concentration to inhibit 50 % of hepatitis B virus replication in a cell culture model (3.4>10); assay type: functional, organism-based
Human gammaherpesvirus 4 [11] = test: Effective concentration to inhibit 50 % of Epstein Barr virus replication in a cell culture model; assay type: functional, organism-based, epsteinBarr virus
Human alphaherpesvirus 1 [12] = test: Effective concentration to inhibit 50 % of Herpes simplex virus type 1 replication in a cell culture model; assay type: functional, organism-based
Human alphaherpesvirus 2 [13] = test: Effective concentration to inhibit 50 % of herpes simplex virus type 2 replication in a cell culture model;ND=Not determined; conditions: Oryctolagus cuniculus

Row | SMILES | EC50 (Hepatitis C virus [1]) [µM] | EC50 (Human alphaherpesvirus 2 [2]) [µM] | EC50 (Human gammaherpesvirus 4 [3]) [µM] | IC50 (CCRF-CEM) [µM] | Inhibition (Hepatitis C virus [4]) [%] | EC50 [5] [µM] | EC50 (Human alphaherpesvirus 1 [6]) [µM] | IC50 (MT2) [µM] | EC50 (Hepatitis B virus [7]) [µM] | EC50 [8] [µM] | EC50 (Human alphaherpesvirus 2 [9]) [µM] | EC50 (Hepatitis B virus [10]) [µM] | EC50 (Human gammaherpesvirus 4 [11]) [µM] | EC50 (Human alphaherpesvirus 1 [12]) [µM] | EC50 (Human alphaherpesvirus 2 [13]) [µM]
1 | O=C1c2cc3ccc4c(c3c(-c3ccc5c(c3)OCO5)c2C(=O)N1CCCOCc1ccccc1)OCO4 | 10 | > 50 | > 5 | > 100 | 62 | > 100 | > 50 | > 100 | – | – | – | – | – | – | –
2 | O=C(O)c1cc2c(Cl)cc3c(c2c(-c2ccc4c(c2)OCO4)c1CO)OCO3 | > 10 | > 20 | > 20 | > 100 | – | > 60 | > 50 | 60 | > 10 | > 20 | – | – | – | – | –
3 | O=C1OCc2c1cc1ccc3c(c1c2-c1ccc2c(c1)OCO2)OCO3 [HELIOXANTHIN] | > 3 | 35 | > 20 | 30 | – | > 2.5 | 2 | 2.5 | > 1 | 7.3 | – | – | – | – | –
4 | CCOC(=O)c1c(C(=O)OCC)c(-c2ccc3c(c2)OCO3)c2c3c(ccc2c1O)OCO3 | > 10 | – | > 10 | 39 | – | > 15 | > 50 | 15 | > 10 | – | > 50 | – | – | – | –
5 | O=C1OCc2c1cc1c(Cl)cc3c(c1c2-c1ccc2c(c1)OCO2)OCO3 | > 10 | > 25 | > 20 | 27 | – | > 50 | 23 | 50 | > 60 | 8.8 | – | – | – | – | –
6 | O=C1OC(=O)c2c1cc1ccc3c(c1c2-c1ccc2c(c1)OCO2)OCO3 | > 10 | > 50 | > 20 | > 50 | – | > 100 | > 50 | > 100 | > 10 | 17.6 | – | – | – | – | –
7 | O=C(O)c1cc2ccc3c(c2c(-c2ccc4c(c2)OCO4)c1CO)OCO3 | 10 | 25 | > 20 | 30 | – | > 10 | 9 | 10 | – | 2.5 | – | > 3.4 | – | – | –
8 | O=c1[nH][nH]c(=O)c2c(-c3ccc4c(c3)OCO4)c3c4c(cc(Br)c3cc12)OCO4 | 3 | > 20 | > 20 | 28 | 45 | 2.5 | 16 | > 100 | > 10 | – | – | – | – | – | –
9 | NC(=O)c1cc2ccc3c(c2c(-c2ccc4c(c2)OCO4)c1C(N)=O)OCO3 | > 10 | > 50 | > 20 | > 100 | – | > 100 | > 50 | > 100 | > 10 | – | – | – | – | – | –
10 | CC(=O)NN1C(=O)c2cc3ccc4c(c3c(-c3ccc5c(c3)OCO5)c2C1=O)OCO4 | > 10 | > 40 | > 20 | 93 | – | > 100 | > 40 | > 100 | 1 | – | – | – | – | – | –
11 | O=c1[nH][nH]c(=O)c2c(-c3ccc4c(c3)OCO4)c3c4c(cc(I)c3cc12)OCO4 | 10 | > 40 | > 20 | 40 | – | > 2 | > 40 | 35 | > 10 | – | – | – | – | – | –
12 | O=c1[nH][nH]c(=O)c2c(-c3ccc4c(c3)OCO4)c3c4c(ccc3cc12)OCO4 | > 10 | 1.4 | > 25 | 50 | – | 2.7 | 1.4 | 16 | 0.03 | – | – | – | – | – | –
13 | Nc1ccn([C@@H]2CS[C@H](CO)O2)c(=O)n1 [LAMIVUDINE] | – | – | – | – | – | – | – | – | – | – | – | – | 0.4 | – | –
14 | O=C1NCc2c1cc1ccc3c(c1c2-c1ccc2c(c1)OCO2)OCO3 | 1 | 0.16 | 11 | 4.5 | – | > 4 | 0.29 | 4 | 0.08 | – | – | – | – | – | –
15 | O=C(O)c1cc2ccc3c(c2c(-c2ccc4c(c2)OCO4)c1C(=O)O)OCO3 | > 10 | > 50 | > 20 | > 100 | – | > 100 | > 50 | > 100 | > 10 | – | – | – | – | – | –
16 | NC(=O)c1cc2ccc3c(c2c(-c2ccc4c(c2)OCO4)c1C(=O)O)OCO3 | 3 | < 0.1 | 9 | 8.4 | – | > 5 | 0.15 | 5 | 0.8 | 0.45 | – | – | – | – | –
17 | CC(=O)NN1Cc2cc3ccc4c(c3c(-c3ccc5c(c3)OCO5)c2C1=O)OCO4 | > 10 | 40 | > 20 | 32 | – | > 25 | 17 | 25 | 0.03 | – | – | – | – | – | –
18 | Cc1c(C(=O)OCCCO)cc2ccc3c(c2c1-c1ccc2c(c1)OCO2)OCO3 | > 10 | > 25 | > 15 | 46 | – | > 10 | > 25 | 10 | > 10 | – | – | – | – | – | –
19 | O=C1c2cc3ccc4c(c3c(-c3ccc5c(c3)OCO5)c2C(=O)N1CCCO)OCO4 | > 10 | > 30 | > 5 | 27 | – | > 22 | > 30 | 22 | > 20 | 8.1 | – | – | – | – | –
20 | Nc1nc2c(ncn2COCCO)c(=O)[nH]1 [ACYCLOVIR] | – | – | – | – | – | – | – | – | 0.02 | – | – | – | – | 8 | 51
21 | CNC(=O)c1cc2ccc3c(c2c(-c2ccc4c(c2)OCO4)c1C(=O)O)OCO3 | > 10 | > 25 | > 20 | 29 | – | > 26 | 12 | 26 | > 10 | – | – | – | – | – | –
22 | CN1Cc2cc3ccc4c(c3c(-c3ccc5c(c3)OCO5)c2C1=O)OCO4 | 3 | 14 | > 20 | 27 | – | > 26 | 14 | 26 | 0.08 | – | – | – | – | – | –
23 | COC(=O)c1cc2ccc3c(c2c(-c2ccc4c(c2)OCO4)c1C(=O)OC)OCO3 | 10 | > 50 | > 20 | 50 | – | > 28 | > 50 | 28 | > 20 | – | – | – | – | – | –
24 | CC(=O)NN1Cc2c(cc3ccc4c(c3c2-c2ccc3c(c2)OCO3)OCO4)C1=O | > 10 | 10 | 13 | 40 | – | > 7 | 5 | 7 | > 20 | – | – | – | – | – | –
25 | O=C1NCc2c1cc1c(Br)cc3c(c1c2-c1ccc2c(c1)OCO2)OCO3 | 10 | > 20 | > 20 | 38 | – | > 54 | 6.5 | 54 | > 10 | – | – | – | – | – | –
26 | O=C(O)c1cc2c(Br)cc3c(c2c(-c2ccc4c(c2)OCO4)c1CO)OCO3 | – | > 50 | > 20 | 46.5 | – | > 50 | > 50 | 50 | > 18 | > 20 | – | – | – | – | –
27 | O=C1OCc2c1cc1c(I)cc3c(c1c2-c1ccc2c(c1)OCO2)OCO3 | > 10 | > 25 | > 10 | 70 | – | > 80 | > 25 | 80 | > 20 | – | – | – | – | – | –
28 | O=C(O)c1cc2c(I)cc3c(c2c(-c2ccc4c(c2)OCO4)c1CO)OCO3 | 10 | > 50 | > 20 | > 100 | – | > 80 | > 50 | 80 | – | > 20 | – | – | – | – | –
29 | O=c1[nH][nH]c(=O)c2c(-c3ccc4c(c3)OCO4)c3c4c(cc(Cl)c3cc12)OCO4 | 10 | > 40 | > 20 | 38 | – | > 54 | > 7 | 54 | > 20 | – | – | – | – | – | –
30 | O=C1OC(O)c2c1c(-c1ccc3c(c1)OCO3)c1c3c(ccc1c2O)OCO3 (stereo unspecified) | > 10 | > 28 | > 10 | 39 | – | > 15 | > 23 | 15 | > 20 | – | – | – | – | – | –
